Here are results for 15 molecules from ChEMBL document CHEMBL5352462, “Resveratrol derivatives: Synthesis and their biological activities” (Eur J Med Chem, 2023).

SMILES strings stand for the structures.

Broadly, the IC50 is the point on the concentration scale where inhibition reaches its midpoint. Usually inhibition stands for the percentage by which the read-out fell short of the control. Broadly, the logP is a log measure of how a compound divides between an organic and an aqueous phase. A lower logP goes with a more hydrophilic compound.

The test system of one data set is HT-29. The data set can be described thus: Cytotoxicity against human HT-29 cells incubated for 24 hrs by MTT assay. It counts as functional, cell-based. The following applies: HT-29, 24 h. An outline of the steps:
(§1)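 Cells plated at 1.5 × 10⁵ per well, allowed to adhere overnight, medium refreshed, then treated at 10, 50 and 100 μM for 24 h; DMSO vehicle controls (<0.1%). Medium replaced after 72 h. MTT at 5 mg/mL in PBS added, 3 h at 37 °C in 5% CO₂; formazan dissolved in DMSO, absorbance read at 550 nm. IC50 from dose-response curves, mean ± SE of three independent experiments.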
(In general: Formazan colour is commonly taken as a measure of viable cells.)

For data set [1], the target named is Microtubule-associated protein tau (Homo sapiens) (UniProt P10636). Briefly: Inhibition of Tau in human Huh-7 cells at 40 uM relative to control. It counts as cell-based.
Microtubule-associated protein tau (Homo sapiens), sequence (P10636 whole entry): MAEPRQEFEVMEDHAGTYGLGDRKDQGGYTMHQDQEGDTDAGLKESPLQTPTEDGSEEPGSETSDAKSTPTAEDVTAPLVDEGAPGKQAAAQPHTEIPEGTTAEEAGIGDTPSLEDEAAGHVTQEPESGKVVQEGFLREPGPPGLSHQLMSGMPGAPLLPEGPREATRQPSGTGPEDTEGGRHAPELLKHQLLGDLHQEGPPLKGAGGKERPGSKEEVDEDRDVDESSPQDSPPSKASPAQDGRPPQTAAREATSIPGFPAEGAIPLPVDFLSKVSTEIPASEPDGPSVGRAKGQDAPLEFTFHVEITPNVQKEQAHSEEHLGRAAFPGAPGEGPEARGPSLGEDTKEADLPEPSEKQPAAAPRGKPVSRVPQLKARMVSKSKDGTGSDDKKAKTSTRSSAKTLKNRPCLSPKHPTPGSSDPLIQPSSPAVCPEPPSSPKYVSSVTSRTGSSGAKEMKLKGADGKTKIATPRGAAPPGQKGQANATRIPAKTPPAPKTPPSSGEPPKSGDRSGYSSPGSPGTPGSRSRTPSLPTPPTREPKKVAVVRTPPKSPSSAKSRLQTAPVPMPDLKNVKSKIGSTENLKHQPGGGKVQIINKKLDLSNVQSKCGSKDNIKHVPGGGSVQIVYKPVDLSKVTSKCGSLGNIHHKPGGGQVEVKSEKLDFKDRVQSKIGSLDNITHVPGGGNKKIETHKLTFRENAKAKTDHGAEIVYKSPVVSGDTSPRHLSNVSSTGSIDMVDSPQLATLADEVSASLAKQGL
Data set [2] addresses Calcitonin gene-related peptide type 1 receptor (Homo sapiens) (UniProt Q16602). Briefly: Inhibition of human CGRP1 at 30 uM relative to control.
For the next data set, the system named is MIA PaCa-2. The data set can be described thus: Cytotoxicity against human MIA PaCa-2 cells incubated for 24 hrs by MTT assay. Particulars: MIA PaCa-2, 24 h. It counts as functional, cell-based. The procedure, abridged: as §1
A short description of data set [3]: Lipophilicity, logP of compound. It counts as physicochemical. The following applies: octanol/water. The procedure, abridged: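 Log P calculated in silico, not measured experimentally.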
The subject of data set [4] is HCT-116. The data set can be described thus: Cytotoxicity against HCT-116 cell expressing KRAS assessed as growth inhibition by measuring synthetic lethality at 2 uM relative to control. It counts as functional. The following applies: Homo sapiens.
Data set [5] deals with COLO 320. Briefly: Cytotoxicity against human COLO 320 cell expressing KRAS assessed as growth inhibition by measuring synthetic lethality at 0.2 uM relative to control. The format is functional.
For data set [6], the target named is Calcitonin gene-related peptide type 1 receptor (Homo sapiens, UniProt O60894+Q16602). Briefly: Inhibition of human CGRP1.
Calcitonin gene-related peptide type 1 receptor, sequence (Q16602 whole entry, one chain of several): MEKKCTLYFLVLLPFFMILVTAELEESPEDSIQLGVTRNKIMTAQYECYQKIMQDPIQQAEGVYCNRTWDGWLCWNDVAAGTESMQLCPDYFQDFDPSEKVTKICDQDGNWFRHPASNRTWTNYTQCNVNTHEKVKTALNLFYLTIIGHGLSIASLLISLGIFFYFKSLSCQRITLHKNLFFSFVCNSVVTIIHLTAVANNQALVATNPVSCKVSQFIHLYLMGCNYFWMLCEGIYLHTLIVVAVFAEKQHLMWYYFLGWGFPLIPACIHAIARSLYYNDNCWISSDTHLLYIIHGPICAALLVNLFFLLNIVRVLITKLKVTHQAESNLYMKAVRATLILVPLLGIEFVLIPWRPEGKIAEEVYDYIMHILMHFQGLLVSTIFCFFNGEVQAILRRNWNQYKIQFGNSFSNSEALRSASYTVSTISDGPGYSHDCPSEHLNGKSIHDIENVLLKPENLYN
Data set [7] has as its system HCT cell line. Briefly: Cytotoxicity against HCT cell expressing KRAS assessed as growth inhibition by measuring synthetic lethality at 20 uM relative to control. It counts as functional. The following applies: Homo sapiens.
The subject of data set [8] is HCT cell line. Briefly: Cytotoxicity against HCT cell expressing KRAS assessed as growth inhibition by measuring synthetic lethality at 0.2 uM relative to control. It counts as functional. The following applies: Homo sapiens.
The subject of another data set is RKO. The data set can be described thus: Cytotoxicity against human RKO cell expressing KRAS assessed as growth inhibition by measuring synthetic lethality at 0.2 uM relative to control. It counts as functional.
Data set [9] deals with SNU-C1. The data set can be described thus: Cytotoxicity against human SNU-C1 cell expressing KRAS assessed as growth inhibition by measuring synthetic lethality at 20 uM relative to control. It counts as functional.
The test system of data set [10] is HCT cell line. The data set can be described thus: Cytotoxicity against HCT cell expressing KRAS assessed as growth inhibition by measuring synthetic lethality at 2 uM relative to control. It counts as functional. Particulars: Homo sapiens.
The test system of data set [11] is SNU-C1. The data set can be described thus: Cytotoxicity against human SNU-C1 cell expressing KRAS assessed as growth inhibition by measuring synthetic lethality at 2 uM relative to control. It counts as functional.
Data set [12] deals with HCT-116. Briefly: Cytotoxicity against HCT-116 cell expressing KRAS assessed as growth inhibition by measuring synthetic lethality at 20 uM relative to control. The format is functional. Particulars: Homo sapiens.
Data set [13] has as its system COLO 320. The data set can be described thus: Cytotoxicity against human COLO 320 cell expressing KRAS assessed as growth inhibition by measuring synthetic lethality at 2 uM relative to control. It counts as functional.
Data set [14] has as its system COLO 320. The data set can be described thus: Cytotoxicity against human COLO 320 cell expressing KRAS assessed as growth inhibition by measuring synthetic lethality at 20 uM relative to control. It counts as functional.
For data set [15], the system named is SNU-C1. The data set can be described thus: Cytotoxicity against human SNU-C1 cell expressing KRAS assessed as growth inhibition by measuring synthetic lethality at 0.2 uM relative to control. It counts as functional.

Calcitonin gene-related peptide type 1 receptor (Homo sapiens), sequence (Q16602 whole entry): as the sequence (Q16602 whole entry, one chain of several) above

For `Oc1ccc(/C=C/c2cc(O)cc(O)c2)cc1` [RESVERATROL], the IC50 is 78 µM with HT-29 and 132 µM in the data set on MIA PaCa-2. For the same molecule, the inhibition in [1] came out at 21.3%; in [2], 2.3%.

`Oc1cc(O)cc(-c2cc3ccc(O)cc3o2)c1` [MORACIN M]: inhibition in the data set on HT-29 was half-maximal at 73 µM (IC50). Also, the logP in data set [3] was 2.21.

In the case of `COc1ccc(-c2cc3cc(OC)cc(OC)c3[nH]2)cc1`, half-maximal inhibition in the data set on HT-29 (IC50) was put at 211 µM. In [3], this molecule showed a logP of 2.93.

Take `CCCCCCCCCCCC(=O)Oc1ccc(C=Cc2cc(OC(=O)CCCCCCCCCCC)cc(OC(=O)CCCCCCCCCCC)c2)cc1`: the IC50 is 134 µM in the data set on HT-29 and 198 µM in the data set with MIA PaCa-2. In addition, the logP in data set [3] was above 11.2.

Regarding `CC(C)(C)C(=O)Oc1ccc(/C=C/c2cc(OC(=O)C(C)(C)C)cc(OC(=O)C(C)(C)C)c2)cc1`, the IC50 in the data set on HT-29 amounted to 56 µM; with MIA PaCa-2, 39 µM. For the same molecule, the logP in data set [3] worked out at 8.76.

Turning to `Oc1ccc2cc(-c3cc(O)c(O)c(O)c3)oc2c1`, the inhibition at 2 µM was 33% in the data set on HCT-116 [4], 0.5% in the data set on HCT cell line [10], 3.1% in the data set on SNU-C1 [11] and 0% in the data set with COLO 320 [13]. In addition, the inhibition at 0.2 µM with COLO 320 [5] was determined as 0%; in the data set on HCT cell line [8] it was 15.6%; in the data set with RKO, 2.7%; with SNU-C1 [15], 5.8%. The results for the IC50 (in the data set with HT-29; in data set [6]) were 56 µM and 2.77 µM, respectively. The inhibition at 20 µM in the data set with HCT cell line [7] was 0%; in the data set on SNU-C1 [9], 11.2%; in the data set on HCT-116 [12], 85.9%; in the data set with COLO 320 [14] it was 0%. Moreover, the inhibition in data set [2] is 59.9%. For the same molecule, the logP in data set [3] was determined as 1.82.

With `Oc1ccc(/C=C/c2cc(O)c(O)c(O)c2)c(O)c1`, the figures for the IC50 in the data set with HT-29 and with MIA PaCa-2 were 78 µM and 96 µM, respectively. The same molecule showed a logP in data set [3] of 2.28.

Molecule `COc1ccc(-c2cc3cc(C)cc(C)c3[nH]2)cc1` showed an IC50 in the data set on HT-29 of 331 µM. Besides, the logP in data set [3] turned out to be 4.15.

`COc1ccc(/C=C/c2cc(OC)cc(OC)c2)cc1` [TRISMETHOXYRESVERATROL] showed an IC50 in the data set with MIA PaCa-2 of 35 µM. Also, the logP in data set [3] stood at 3.85.

For `COc1ccc(/C=C/c2cc(OC)c(OC)c(OC)c2)c(OC)c1`, the concentration for half-maximal inhibition (IC50) in the data set on HT-29 was found to be 12 µM; in the data set on MIA PaCa-2 it was 28 µM. Further, in data set [3], the logP is 3.59.

Turning to `OCCOc1ccc(/C=C/c2cc(OCCO)cc(OCCO)c2)cc1`, the IC50 amounted to 23 µM in the data set with HT-29 and 79 µM in the data set on MIA PaCa-2. In [3], this molecule gave a logP of 2.29.

Consider `COc1ccc(OC)c(-c2cc3ccc(O)cc3[nH]2)c1`, for which the inhibition at 2 µM in the data set on HCT-116 [4], in the data set on HCT cell line [10], with SNU-C1 [11] and with COLO 320 [13] was 0% throughout. The inhibition at 0.2 µM was 0% with COLO 320 [5], 0% in the data set on HCT cell line [8], 9.4% with RKO and 0% in the data set with SNU-C1 [15]. In the data set with HT-29, inhibition was half-maximal at 10 µM (IC50). Further, the inhibition at 20 µM with HCT cell line [7] came out at 6.3%; with SNU-C1 [9], 30.3%; in the data set with HCT-116 [12], 0%; in the data set with COLO 320 [14] it was 55.3%. For the same molecule, in [3], the logP is 2.66.

On to `COc1ccc(OC)c(-c2cc3ccc(OCc4ccccc4)cc3[nH]2)c1`, for which the inhibition at 2 µM amounted to 45.6% in the data set on HCT-116 [4], 6.9% with HCT cell line [10], 13.9% in the data set with SNU-C1 [11] and 0% in the data set on COLO 320 [13]. The inhibition at 0.2 µM was 0% in the data set on COLO 320 [5], 0% in the data set on HCT cell line [8], 77.3% in the data set on RKO and 7.4% in the data set with SNU-C1 [15]. The same molecule gave an IC50 in the data set with HT-29 of 239 µM. For the same molecule, the inhibition at 20 µM in the data set with HCT cell line [7] turned out to be 48.9%; in the data set on SNU-C1 [9], 44.5%; in the data set with HCT-116 [12] it was 89.7%; with COLO 320 [14] it was 0%. In addition, the logP in data set [3] stood at 5.15.

With `COc1cc(-c2cc3ccc(O)cc3o2)cc(OC)c1OC`, the inhibition at 2 µM in the data set with HCT-116 [4] was 6.3%; in the data set with HCT cell line [10], 0.5%; in the data set on SNU-C1 [11], 8.7%; in the data set on COLO 320 [13] it was 4.4%. Moreover, the inhibition at 0.2 µM stood at 0% in the data set with COLO 320 [5], 0% in the data set on HCT cell line [8], 0% with RKO and 8.7% with SNU-C1 [15]. In addition, the IC50 with HT-29 is 14 µM; in data set [6] it was 2.41 µM. The inhibition at 20 µM with HCT cell line [7] stood at 0%; with SNU-C1 [9], 14.9%; in the data set on HCT-116 [12], 87.4%; with COLO 320 [14] it was 0%. For the same molecule, the inhibition in data set [1] worked out at 58%; in [2], 54.2%. This molecule showed a logP in [3] of 2.61.

On to `COc1cc(OC)cc(-c2cc3ccc(O)cc3o2)c1`, for which the IC50 in the data set with HT-29 worked out at 19 µM. Further, in data set [3], the logP worked out at 2.74.
